Screening data as filed in PubChem.
Sampled rows, rich in hits. Any-hit rate of the full collection: about 1.8%.
CHRM4 PAM: human M4 muscarinic receptor positive allosteric modulators, primary screen, CHO-K1 cells, Fluo-8 calcium fluorescence; activation, % at 3 µM; actives 0.4% (n = 360,000); CHO-K1 hM4/Gqi5, ACh EC20; 0% = ACh EC20, 100% = maximal ACh; Muscarinic acetylcholine receptor M4 (Homo sapiens), P08173;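 active means activation above its plate's cutoff, the mean activation of sample wells plus 3 SD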
M5 ag: human M5 muscarinic receptor agonists, primary screen, CHO-K1 cells, Fluo-8 calcium fluorescence; Muscarinic acetylcholine receptor M5 (Homo sapiens), P08912; CHO-K1 hM5 cells; 0% DMSO wells, 100% maximal acetylcholine response; activation, % at 3 µM; actives 0.19% (n = 360,000); AID 624037, 2012;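 active means activation above the run's mean over test compounds plus 3 SD, cut at about 23% in these data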;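 further: signal is peak over basal fluorescence ratio across the kinetic read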
Target sequence (P08912 whole entry, looked up): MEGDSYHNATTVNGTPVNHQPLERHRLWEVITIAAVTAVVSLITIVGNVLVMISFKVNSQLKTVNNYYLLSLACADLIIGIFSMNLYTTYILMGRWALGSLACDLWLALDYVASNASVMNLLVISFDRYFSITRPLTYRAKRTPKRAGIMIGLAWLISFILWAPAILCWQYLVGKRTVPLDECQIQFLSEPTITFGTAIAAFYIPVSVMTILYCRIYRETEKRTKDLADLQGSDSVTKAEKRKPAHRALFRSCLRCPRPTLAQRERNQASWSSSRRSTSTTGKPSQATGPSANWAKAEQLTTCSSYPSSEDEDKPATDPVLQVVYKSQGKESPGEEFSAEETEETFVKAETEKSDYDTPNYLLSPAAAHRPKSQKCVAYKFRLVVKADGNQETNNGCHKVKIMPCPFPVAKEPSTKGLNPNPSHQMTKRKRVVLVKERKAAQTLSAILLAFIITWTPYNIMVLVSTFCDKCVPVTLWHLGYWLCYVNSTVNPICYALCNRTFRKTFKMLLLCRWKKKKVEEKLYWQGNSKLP
CHRM4 agonist: human M4 muscarinic receptor agonists, primary screen, CHO-K1 cells, Fluo-8 calcium fluorescence; CHO-K1 hM4/Gqi5; vehicle 0%, full acetylcholine response 100%; activation, % at 3 µM; actives 0.14% (n = 360,000); AID 624127, 2012;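 active means activation above the run mean over all test wells plus 3 SD, cut at about 32% in these data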;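 further: peak over basal fluorescence ratio per well then scaled between controls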
CHRM5 antagonist: human M5 muscarinic receptor antagonists, primary screen, CHO cells, Fluo-8 calcium fluorescence. actives 0.59% (n = 360,000). CHO-hM5 cells, ACh EC80. inhibition, % at 3 µM;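 active means inhibition above a per-plate cutoff, the mean of that plate's test compounds plus 3 SD, cut at about 27% in these data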
CHRM5 PAM: human M5 muscarinic receptor positive allosteric modulators, primary screen, CHO-K1 cells, Fluo-8 calcium fluorescence. activation, % at 3 µM. CHO-K1 hM5, ACh EC20 PAM; 0% = ACh EC20, 100% = ACh EC100. AID 624038, 2012. actives 0.3% (n = 360,000);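 active means activation above the run cutoff, the mean activation of all test compounds plus 3 SD, cut at about 18% in these data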
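system = human M5 receptor in CHO-K1 cells | reagent = EC20 acetylcholine as agonist stimulus | compound dosing = single-point, 3 µM nominal | incubation = Fluo-8 loading 80 min at 37 °C plus 30 min room temperature | detection = Fluo-8 calcium dye fluorescence, kinetic read | benchmarks = low control EC20 acetylcholine (0%), high control EC100 acetylcholine (100%)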
M4 antag: human M4 muscarinic receptor antagonists, primary screen, CHO cells, Fluo-8 calcium fluorescence; Muscarinic acetylcholine receptor M4 (Homo sapiens), P08173; AID 624125, 2012; actives 0.73% (n = 360,000); inhibition, % at 3 µM; CHO-hM4 cells, ACh EC80;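 active means inhibition above its plate's cutoff, the mean inhibition of sample wells plus 3 SD, cut at about 27% in these data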
A number is an active result; i = inactive.

SMILES	CHRM4 PAM	M5 ag	CHRM4 agonist	CHRM5 antagonist	CHRM5 PAM	M4 antag
O=c1oc2ccccc2n1CCCCCn1c(=O)oc2ccccc21	i	i	i	i	i	i
CCOC(=O)c1c(NC(=O)c2ccco2)sc2c1CCCCC2	i	i	i	i	i	i
COC(=O)[C@H](C)NC(=O)NC(C)CCc1ccccc1 (stereo partly specified)	19.8	i	i	i	i	i
CCC(CO)NCC#Cc1ccccc1 (stereo unspecified)	i	i	i	i	i	40.2
CCn1c(=O)c([N+](=O)[O-])c(N2CCOCC2)c2ccccc21	i	i	i	i	i	i
CC1CCN(Cc2ccc(NC(=O)C3CCN(c4nnc(-n5cccc5)s4)CC3)cc2)CC1	i	i	i	i	i	33
O=c1c2ccccc2sc2ccc(NCCCN3CCOCC3)cc12	i	i	32.9	i	i	i
CN(C)CCCN1c2ccccc2Sc2ccc(C(F)(F)F)cc21	i	i	i	98.3	i	83.2
CS(=O)(=O)N(CC(=O)Nc1ccccc1C(=O)NCc1ccccc1)c1ccc2c(c1)OCCO2	i	i	i	i	i	i
Cc1sc2ncnc(N3CCCCC3)c2c1C	i	i	i	i	i	i
COC(=O)c1ccc(COc2ccccc2/C=C/C(=O)c2ccc(OCC(=O)O)cc2)cc1	i	i	i	i	i	i
COc1ccc(-c2nc3c4ccccc4ccn3c2Cc2ccsc2)cc1OC	i	i	i	i	i	i
COc1ccc(NC(=O)CSc2nnnn2C)cc1	i	i	i	i	i	i
O=C(C1CCN(c2nnc(-n3cccc3)s2)CC1)N1CCN(Cc2ccc3c(c2)OCO3)CC1	i	i	i	i	i	i
Cc1cccc(C)c1-n1cccc1/C=C1/C(=N)N2C(=NC1=O)SN=C2S(C)(=O)=O	i	i	i	i	i	i
COC(=O)c1sccc1Oc1c(Cl)cccc1[N+](=O)[O-]	i	i	i	i	i	i
CCOC(=O)CSc1nc(C)nc2c1sc1nc(C)c(C(C)=O)c(-c3ccc(OC)cc3)c12	20	i	i	i	i	i
Cc1nc(NCCc2ccccc2)sc1C(=O)N(C)C	i	i	i	i	i	i
COc1cccc(NC(=O)Cn2c(CCC(=O)O)ccc2-c2cccs2)c1	i	i	i	i	19	i
O=C(CN1CCCC1)N1c2ccccc2Sc2ccc(Cl)cc21	i	i	i	95.9	i	93.9
C[n+]1ccccc1/C=C/c1cc(Br)ccc1O	i	i	i	33.6	i	i
Cc1ccccc1C(=O)NC(NC(=S)Nc1ccc(S(N)(=O)=O)cc1)C(Cl)(Cl)Cl (stereo unspecified)	24	i	i	i	i	i
CCc1cc(C(=O)Cc2nc3ccccc3s2)c(O)cc1OCC(=O)O	i	i	i	i	i	36
COc1ccc2nc(-c3ccccc3)[nH]c(=O)c2c1	i	i	i	i	i	i
CN(CC(=O)Nc1ccc(Cl)c(Cl)c1)C(=O)CNC(=O)C1CCCCC1	i	i	i	i	i	i
SMILES	CHRM4 PAM	M5 ag	CHRM4 agonist	CHRM5 antagonist	CHRM5 PAM	M4 antag
CNc1sc(C(=O)c2ccccc2F)c(N)c1-c1nc2ccccc2s1	i	i	i	i	i	34
CCOc1ccc(/C=C(\C#N)C(=O)Nc2cccnc2)cc1	i	i	i	i	i	i
C#Cc1cccc(Nc2nc(NCc3ccccc3OC)nc3ccsc23)c1	i	i	i	36	i	30
COc1ccc(C(=O)Nc2ccc(N3CCN(C(=O)C(C)C)CC3)cc2)cc1[N+](=O)[O-]	23	i	i	i	i	i
CCCCN(CC)C(=O)c1n[nH]c(=O)c2ccccc12	i	i	i	i	25.3	i
Cc1ccccc1C(=O)NN1C(=O)CSC1=S	i	i	i	i	i	i
CC(C)Oc1ccc(S(=O)(=O)N2CCOCC2)cc1NC(=O)c1ccc(N2CCCC2=O)cc1	i	i	i	28.5	i	i
CCOC(=O)C(=O)Nc1ccc(OCc2ccccc2)cc1	i	i	i	i	i	i
CCO[C@H]1OC(C(=O)NCc2ccccc2)=C[C@@H](c2ccc3c(c2)OCO3)[C@@H]1CCCO	i	25	i	i	i	i
CC1(C)Cc2c(ccc3ccccc23)C(c2cc3ccccc3oc2=O)=N1	i	27	i	i	i	i
O=C(Nc1ccc2c(c1)OCCO2)C(c1ccnc2ccccc12)N1CCN(c2ccc(F)cc2)CC1 (stereo unspecified)	i	i	i	i	19	i
CCNC(=S)NC1CC2CCCC(C1)N2CCc1ccccc1 (stereo unspecified)	i	i	i	69	i	37
O=C(CC(NC(=O)OCc1ccccc1)C(=O)O)OCc1ccccc1 (stereo unspecified)	i	i	i	i	i	i
COc1ccc(-c2csc(NC(=O)CN3C(=O)C4CC=CCC4C3=O)n2)cc1OC (stereo unspecified)	i	i	i	29	i	i
Cc1ccccc1C1N=C2Oc3ccccc3C=C2C(=O)N1 (stereo unspecified)	i	i	i	i	i	i
COCC(C)n1c(COc2ccccc2F)nnc1SCC(=O)Nc1oc(C)c2c(C)n[nH]c(=O)c12 (stereo unspecified)	i	i	i	i	i	i
Cc1ccccc1-c1cccc([C@@H]2C[C@H]3C(CN2)CON3C)c1 (stereo partly specified)	i	i	i	i	i	i
CSc1nc(N)nc(SCC(=O)Nc2ccc(Cl)cc2)c1C#N	i	i	i	i	i	i
COc1cccc(C(NC(C)=O)c2nc(-c3cccc(C(C)C)c3)cs2)c1 (stereo unspecified)	i	i	i	i	i	i
CCC(C)(C#CCN1CCCCC1)OCCC#N (stereo unspecified)	i	i	i	60.3	i	47.1
